ChEMBL document CHEMBL2040794, “Synthesis and structure-activity analysis of new phosphonium salts with potent activity against African trypanosomes” (J Med Chem, 2012)

Assays:
[1] = system: Trypanosoma brucei brucei; experiment: Antitrypanosomal activity against diminazene-, pentamidine-, and melaminophenyl arsenical-resistant HAPT1-deficient Trypanosoma brucei brucei B48 after 3 days by alamar blue assay; format: functional, organism-based; conditions: Trypanosoma brucei, B48, 72 h
In short: (§1)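 Bloodstream-form T. b. brucei (wild-type s427; TbAT1-KO, made from s427 by TbAT1 deletion; B48, selected from TbAT1-KO in vitro on pentamidine, lacking functional HAPT1). Cells were exposed to compound for 48 h, then resazurin (Alamar blue) was added for a further 24 h. A single fluorescence reading gave EC50.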

[2] = system: Trypanosoma brucei rhodesiense; experiment: Antitrypanosomal activity against Trypanosoma brucei rhodesiense STIB900 infected in rat L6 cells after 72 hrs by alamar blue assay; format: functional, organism-based; conditions: Trypanosoma brucei, STIB900, 72 h
[3] = system: Trypanosoma brucei brucei; experiment: Resistance factor, ratio of EC50 for diminazene-, pentamidine-, and melaminophenyl arsenical-resistant HAPT1-deficient Trypanosoma brucei brucei B48 to EC50 for wild type Trypanosoma brucei brucei Lister 427; format: functional
In short: (§2)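 Resistance factor is the EC50 in the resistant line (TbAT1-KO or B48) divided by the EC50 in wild-type s427. […] Resistant and wild-type EC50s were compared by Student t-test.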

[4] = system: Trypanosoma brucei brucei; experiment: Resistance factor, ratio of EC50 for diminazene aceturate-resistant TbAT1 gene-deficient Trypanosoma brucei brucei AT1-KO to EC50 for wild type Trypanosoma brucei brucei Lister 427; format: functional; in short: as §2
[5] = system: Trypanosoma brucei brucei; experiment: Antitrypanosomal activity against diminazene aceturate-resistant TbAT1 gene-deficient Trypanosoma brucei brucei AT1-KO after 3 days by alamar blue assay; format: functional, organism-based; conditions: Trypanosoma brucei, AT1-KO, 72 h; in short: as §1
[6] = system: L6; experiment: Cytotoxicity against rat L6 cells after 72 hrs by alamar blue assay; format: cell-based; conditions: Rattus norvegicus, L6, 72 h
[7] = system: Trypanosoma brucei brucei; experiment: Antitrypanosomal activity against wild type Trypanosoma brucei brucei Lister 427 after 3 days by alamar blue assay; format: functional, organism-based; conditions: Trypanosoma brucei, Lister 427, 72 h; in short: as §1
[8] = Cytotoxicity against human HEK cells after 3 days by alamar blue assay; format: cell-based, HEK293; conditions: Homo sapiens, HEK293, 72 h
In short: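 Human embryonic kidney cells tested by resazurin (Alamar blue) assay: 48 h with compound, then 24 h more after dye addition, single reading; EC₅₀ derived.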

[9] = Selectivity index, ratio of EC50 for human HEK cells to EC50 for wild type Trypanosoma brucei brucei Lister 427; format: toxicity, cell-based, HEK293; conditions: HEK cells, read-out: Ratio EC50
In short: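 Ratio of EC₅₀ in HEK cells to EC₅₀ in wild-type T. b. brucei s427, both from resazurin assays.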

**Q.** With `C[P+](C)(Cc1ccc(C(=O)c2ccc(C[P+](C)(C)c3ccccc3)cc2)cc1)c1ccccc1.[Br-].[Br-]` as the compound, how does the EC50 [1] read?
**A.** 24.6 µM

**Q.** And the EC50 [2]?
**A.** 8.8 µM

**Q.** What about the “Ratio EC50” value [3] of the same compound?
**A.** 1.3

**Q.** What about the “Ratio EC50” value [4] of the same compound?
**A.** 1.5

**Q.** What about the EC50 [5] of the same compound?
**A.** 28.8 µM

**Q.** What about the EC50 [6] of the same compound?
**A.** > 139 µM

**Q.** And the EC50 [7]?
**A.** 19.2 µM

**Q.** What does the source list for `CCC[P+](CCC)(CCC)Cc1ccc(C(=O)c2ccc(C[P+](CCC)(CCC)CCC)cc2)cc1.[Br-].[Br-]`?
**A.** EC50 [1]: 31.3 µM; EC50 [2]: 8.5 µM; Ratio EC50 [3]: 1.6; Ratio EC50 [4]: 1.4; EC50 [5]: 27.2 µM; EC50 [6]: > 130 µM; EC50 [7]: 19.7 µM

**Q.** Which results are given for `CC(C)C[P+](Cc1ccc(C(=O)c2ccc(C[P+](CC(C)C)(CC(C)C)CC(C)C)cc2)cc1)(CC(C)C)CC(C)C.[Br-].[Br-]`?
**A.** EC50 [1]: 6.3 µM; EC50 [8]: > 300 µM; EC50 [2]: 1.46 µM; Ratio EC50 [3]: 2.4; Ratio EC50 [4]: 3.2; EC50 [5]: 8.34 µM; EC50 [6]: > 116 µM; selectivity ratio [9]: > 110; EC50 [7]: 2.62 µM

**Q.** With `CC[P+](CC)(CC)Cc1ccc(C(=O)c2ccc(C[P+](CC)(CC)CC)cc2)cc1` as the compound, how does the EC50 [1] read?
**A.** > 100 µM

**Q.** And the EC50 [8]?
**A.** > 300 µM

**Q.** And the EC50 [2]?
**A.** 77.8 µM

**Q.** What about the EC50 [5] of the same compound?
**A.** > 100 µM

**Q.** And the EC50 [6]?
**A.** > 149 µM

**Q.** And the EC50 [7]?
**A.** > 100 µM

**Q.** For `COc1cc([C@@H]2c3cc4c(cc3[C@H](O)[C@H]3COC(=O)[C@H]23)OCO4)cc(OC)c1OC` [PODOFILOX], which EC50 [6] is on record?
**A.** 0.012 µM

**Q.** Which EC50 [1] does the source give for `O=S(=O)([O-])c1cccc([P+](Cc2ccc(Cc3ccc(C[P+](c4ccccc4)(c4ccccc4)c4cccc(S(=O)(=O)[O-])c4)cc3)cc2)(c2ccccc2)c2ccccc2)c1` here?
**A.** > 100 µM

**Q.** What about the EC50 [8] of the same compound?
**A.** > 300 µM

**Q.** And the EC50 [2]?
**A.** > 92 µM

**Q.** What about the EC50 [5] of the same compound?
**A.** > 100 µM

**Q.** And the EC50 [6]?
**A.** > 92 µM

**Q.** What about the EC50 [7] of the same compound?
**A.** > 100 µM

**Q.** Which results are given for `O=C(c1ccc(C[P+](c2ccco2)(c2ccco2)c2ccco2)cc1)c1ccc(C[P+](c2ccco2)(c2ccco2)c2ccco2)cc1.[Br-].[Br-]`?
**A.** EC50 [1]: 21.7 µM; EC50 [2]: 13.8 µM; Ratio EC50 [3]: 0.6; Ratio EC50 [4]: 0.9; EC50 [5]: 33.8 µM; EC50 [6]: 86 µM; EC50 [7]: 36.9 µM

**Q.** With `Fc1c(F)c(F)c([P+](Cc2ccc(Cc3ccc(C[P+](c4ccccc4)(c4ccccc4)c4c(F)c(F)c(F)c(F)c4F)cc3)cc2)(c2ccccc2)c2ccccc2)c(F)c1F.[Br-].[Br-]` as the compound, how does the EC50 [1] read?
**A.** 2.74 µM

**Q.** And the EC50 [8]?
**A.** > 300 µM

**Q.** And the EC50 [2]?
**A.** 16 µM

**Q.** What about the “Ratio EC50” value [3] of the same compound?
**A.** 1

**Q.** And the “Ratio EC50” value [4]?
**A.** 1.4

**Q.** And the EC50 [5]?
**A.** 3.79 µM

**Q.** And the selectivity ratio [9]?
**A.** > 110

**Q.** What about the EC50 [7] of the same compound?
**A.** 2.68 µM

**Q.** Which EC50 [1] does the source give for `N=C(N)c1ccc(/N=N/Nc2ccc(C(=N)N)cc2)cc1` [DIMINAZENE] here?
**A.** 2.62 µM

**Q.** And the “Ratio EC50” value [3]?
**A.** 5.1

**Q.** And the “Ratio EC50” value [4]?
**A.** 4.6

**Q.** What about the EC50 [7] of the same compound?
**A.** 0.517 µM

**Q.** With `CC(C)[P+](Cc1ccc(C(=O)c2ccc(C[P+](C(C)C)(C(C)C)C(C)C)cc2)cc1)(C(C)C)C(C)C.[Br-].[Br-]` as the compound, how does the EC50 [1] read?
**A.** 38.8 µM

**Q.** What about the EC50 [2] of the same compound?
**A.** 9.6 µM

**Q.** What about the “Ratio EC50” value [3] of the same compound?
**A.** 1.9

**Q.** What about the “Ratio EC50” value [4] of the same compound?
**A.** 1.6

**Q.** What about the EC50 [5] of the same compound?
**A.** 33.4 µM

**Q.** And the EC50 [6]?
**A.** > 130 µM

**Q.** What about the EC50 [7] of the same compound?
**A.** 20.6 µM

**Q.** For `CC(=O)N(c1ccc(C[P+](CC(C)C)(CC(C)C)CC(C)C)cc1)c1ccc(C[P+](CC(C)C)(CC(C)C)CC(C)C)cc1`, which EC50 [2] is on record?
**A.** 11.4 µM

**Q.** And the EC50 [6]?
**A.** > 112 µM

**Q.** Which EC50 [1] does the source give for `O=S(=O)([O-])c1cccc([P+](Cc2ccc(Oc3ccc(C[P+](c4ccccc4)(c4ccccc4)c4cccc(S(=O)(=O)[O-])c4)cc3)cc2)(c2ccccc2)c2ccccc2)c1` here?
**A.** > 100 µM

**Q.** What about the EC50 [8] of the same compound?
**A.** > 300 µM

**Q.** And the EC50 [2]?
**A.** > 92 µM

**Q.** What about the EC50 [5] of the same compound?
**A.** > 100 µM

**Q.** What about the EC50 [6] of the same compound?
**A.** 90.5 µM

**Q.** And the EC50 [7]?
**A.** > 100 µM

**Q.** What does the source list for `CC[P+](CC)(CC)Cc1ccc(C(=O)c2ccccc2)cc1`?
**A.** EC50 [1]: > 100 µM; EC50 [8]: > 300 µM; EC50 [2]: > 254 µM; EC50 [5]: > 100 µM; EC50 [6]: > 254 µM; EC50 [7]: > 100 µM

**Q.** With `CC(C)C[P+](Cc1ccc(S(=O)(=O)c2ccc(C[P+](CC(C)C)(CC(C)C)CC(C)C)cc2)cc1)(CC(C)C)CC(C)C.[Br-].[Br-]` as the compound, how does the EC50 [1] read?
**A.** 13.3 µM

**Q.** What about the EC50 [2] of the same compound?
**A.** 6.31 µM

**Q.** And the “Ratio EC50” value [3]?
**A.** 0.8

**Q.** And the “Ratio EC50” value [4]?
**A.** 0.8

**Q.** What about the EC50 [5] of the same compound?
**A.** 13.6 µM

**Q.** And the EC50 [6]?
**A.** > 111 µM

**Q.** And the EC50 [7]?
**A.** 16.7 µM

**Q.** With `Nc1nc(N)nc(Nc2ccc([As]3SCC(CO)S3)cc2)n1` (centres undefined) [MELARSOPROL] as the compound, how does the EC50 [2] read?
**A.** 0.0075 µM
